From PubChem
Rows were chosen to be rich in hits. Some 2% of all compounds tested hit in one or more screens of this group.
EBI2 antag = antagonists of human EBI2 receptor; P32249; EBI2 beta-arrestin recruitment, luminescence, 7a,25-OHC stimulated; inhibition, % at 5 µM; hit rate 0.81% among 360,000; in the data active means inhibition above about 38%;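 further: enzyme fragment complementation signal reports receptor beta-arrestin coupling in cells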
CXCR6 inh = blocks human CXCR6 beta-arrestin recruitment; CHO-K1 PathHunter CXCR6 beta-arrestin, luminescence; inhibition, % at 20 µM; O00574; hit rate 0.36% among 360,000; in the data active means inhibition above about 34%, passing the limit was not always enough;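 further: antagonist mode with CXCL16 agonist at 10 nM final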
APJ ag = agonists of human APJ apelin receptor | P35414 | CHO-K1 APJ PathHunter beta-arrestin, luminescence; 0% DMSO wells, 100% apelin | activation, % at 20 µM | hit rate 0.11% among 330,000;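 active means activation more than six SD over the plate average, tested at 20 µM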
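assay system = CHO-K1 APJ beta-arrestin complementation cell line | input = cell density 1000 per well | dosing = compound 20 µM once, DMSO 1% | timing = compound 90 min 25 °C, reagent 1 h | measured by = luminescence from split beta-galactosidase complementation, Galacton Star/Emerald II substrate | read-out basis = APJ agonist activity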
APJ antagonist = antagonists of human APJ apelin receptor | CHO-K1 APJ beta-arrestin complementation, luminescence | hit rate 0.32% among 330,000 | P35414 | inhibition, % at 20 µM | AID 2521;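 active means inhibition above about 40% at 20 µM, limit read from the data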;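 further: cells challenged with 10 nM apelin-13 agonist together with compound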
CCR6 antagonist = antagonists of human CCR6 receptor; CHO-K1 CCR6 PathHunter beta-arrestin, luminescence, CCL20-stimulated; inhibition, % at 20 µM; hit rate 0.49% among 340,000;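 active means compounds whose inhibition of the agonist-driven luminescence signal at 20 µM reaches about 50%, limit read from the data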;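 further: cells stimulated with CCL20 at 14 nM final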
Target sequence (P51684 whole entry, looked up): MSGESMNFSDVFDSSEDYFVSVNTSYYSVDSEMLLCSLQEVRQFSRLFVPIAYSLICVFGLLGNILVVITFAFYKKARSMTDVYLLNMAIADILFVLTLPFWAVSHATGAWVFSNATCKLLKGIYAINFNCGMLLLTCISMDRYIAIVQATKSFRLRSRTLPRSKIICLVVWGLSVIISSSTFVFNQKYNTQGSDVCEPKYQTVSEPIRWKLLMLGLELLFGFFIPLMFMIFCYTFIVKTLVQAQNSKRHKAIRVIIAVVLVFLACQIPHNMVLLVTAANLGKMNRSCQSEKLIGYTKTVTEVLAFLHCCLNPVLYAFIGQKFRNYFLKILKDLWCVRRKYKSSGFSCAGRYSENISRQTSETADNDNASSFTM
GAA850 FXN act = activators of GAA850 frataxin (FXN) promoter | HEK293 lucGAA850 FXN promoter luciferase reporter, 24 h; percent of 10 µM SAHA response | activation, % at 6 µM | hit rate 0.56% among 360,000 | AID 540364;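 active means activation above the average of all compounds screened plus 3 SD, cutoff fixed separately per campaign, cut at about 7.5% in these data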
EBI2 antag conf = confirmation of human EBI2 receptor antagonists; EBI2 beta-arrestin luminescence, 7a,25-OHC antagonism; shares compounds with EBI2 antag; inhibition, % at 5 µM; hit rate 29% among 2,400;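 active means inhibition of at least 50%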
EBI2 agonist = activates EBI2, counter-screen for EBI2 antagonists; shares compounds with EBI2 antag; EBI2-expressing cells, agonist mode, luminescence, 60 min; 0% vehicle, 100% 7α,25-dihydroxycholesterol control; 2,400 tested, under 10 active; activation, % at 5 µM;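 active means activation of at least 50%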
bGal cs = inhibits E. coli beta-galactosidase, counter-screen for EBI2 antagonists; shares compounds with EBI2 antag; hit rate 1% among 2,400; AID 652176; purified beta-galactosidase, luminescent Galacton Star, 15 min; inhibition, % at 5 µM;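 active means replicate-average signal at least 3 plate SD below neutral wells, shown as high inhibition, flagging enzyme-inhibiting false positives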;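 further: higher means stronger loss of beta-gal luminescence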
A number is an active result.

Screening CSc1ccc(CN2CCC2(C)C(=O)Nc2cccc(NS(C)(=O)=O)c2)cc1 (centres undefined) returned EBI2 antag inactive, CXCR6 inh inactive and GAA850 FXN act inactive.
O=C(COC(=O)c1c(F)cccc1F)Nc1cccc(S(=O)(=O)N2CCCCC2)c1 was read as EBI2 antag inactive, CXCR6 inh inactive and GAA850 FXN act inactive.
For CSc1ccc(/C=C/C(=O)N2CCCN(C)CC2)cc1 the results were EBI2 antag 87.0, CXCR6 inh inactive, APJ ag inactive, APJ antagonist inactive, CCR6 antagonist inactive, GAA850 FXN act inactive, EBI2 antag conf 57.3, EBI2 agonist inactive and bGal cs inactive.
`COc1cccc(Oc2cnc(N)nc2-c2ccc(OC)cc2O)c1` gave EBI2 antag 52.5, CXCR6 inh inactive, APJ ag inactive, APJ antagonist inactive, CCR6 antagonist inactive, GAA850 FXN act inactive, EBI2 antag conf inactive, EBI2 agonist inactive and bGal cs inactive.
Screening COc1ccc(CN(C)C(=O)COC(=O)c2cc([N+](=O)[O-])ccc2N2CCCC2)c(OC)c1OC returned EBI2 antag inactive, CXCR6 inh inactive, APJ ag inactive, APJ antagonist inactive, CCR6 antagonist inactive and GAA850 FXN act inactive.
For C(=N\Nc1nc(-c2ccccc2)cs1)/c1ccncc1 the results were EBI2 antag inactive, CXCR6 inh inactive, APJ ag inactive, APJ antagonist inactive, CCR6 antagonist inactive and GAA850 FXN act inactive.
O=C(COc1ccc(Br)cc1)N1CCN(S(=O)(=O)/C=C/c2ccccc2)CC1 was read as EBI2 antag 92.5, CXCR6 inh inactive, APJ ag inactive, APJ antagonist inactive, CCR6 antagonist inactive, GAA850 FXN act inactive, EBI2 antag conf 85.6, EBI2 agonist inactive and bGal cs inactive.
`CCCN1CCN(C(=O)c2ccc3[nH]c(C)c(C)c3c2)CC1` gave EBI2 antag 73.2, CXCR6 inh inactive, GAA850 FXN act inactive, EBI2 antag conf inactive, EBI2 agonist inactive and bGal cs inactive.
For CCc1nc2ccc(C(=O)NCCCn3ccnc3)cn2c1N(C)C(=O)COc1ccccc1 the results were EBI2 antag inactive, CXCR6 inh inactive and GAA850 FXN act inactive.
`COC(=O)c1ccc(CSc2nc3c(c(=O)[nH]2)CCC3)cc1` gave EBI2 antag inactive, CXCR6 inh inactive and GAA850 FXN act inactive.
Cc1ccc(NC(NC(=O)Cc2ccccc2)C(Cl)(Cl)Cl)cc1 (centres undefined) was read as EBI2 antag 44.1, CXCR6 inh inactive, CCR6 antagonist inactive, GAA850 FXN act inactive, EBI2 antag conf inactive, EBI2 agonist inactive and bGal cs inactive.
Screening CN1CCN(C(=O)/C=C/c2ccccc2)CC1 returned EBI2 antag 44.8, CXCR6 inh inactive, APJ ag inactive, APJ antagonist inactive, CCR6 antagonist inactive, GAA850 FXN act inactive, EBI2 antag conf inactive, EBI2 agonist inactive and bGal cs inactive.
Cc1ccc(OCCCC(=O)N2CCN(S(=O)(=O)c3cccc(F)c3)CC2)cc1 was read as EBI2 antag 53, CXCR6 inh inactive, APJ ag inactive, APJ antagonist inactive, CCR6 antagonist inactive, GAA850 FXN act inactive, EBI2 antag conf inactive, EBI2 agonist inactive and bGal cs inactive.
`O=C(CSC1=Nc2ccccc2C2=NC(c3ccccc3)C(=O)N12)NC1CCCCC1` (centres undefined) gave EBI2 antag inactive, CXCR6 inh inactive, APJ ag inactive, APJ antagonist inactive, CCR6 antagonist inactive and GAA850 FXN act inactive.
Screening O=[N+]([O-])c1ccccc1Nc1ccccc1 returned EBI2 antag inactive, CXCR6 inh inactive, APJ ag inactive, APJ antagonist inactive, CCR6 antagonist inactive and GAA850 FXN act inactive.
